# Hep lipid drop – inhibitors of hepatocyte lipid droplet formation, primary screen, imaging, high-throughput imaging, BODIPY stain; AML12 mouse hepatocytes, oleate lipid droplets; inhibition, % at 6.5 µM; 240,000 compounds, 0.4% hits;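 active = lipid droplet intensity inhibited by at least 50%, with more than 500 cells counted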
#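 Technique: fluorescence imaging, 20x objective, two fields per well / Assay system: AML12 hepatocytes (mouse) / Measure: % inhibition of lipid droplet signal / Doses: 6.5 µM single-point dosing / Incubation: overnight exposure / Reagent: 100 µM oleic acid challenge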
# Mdm2 ligase inh – MDM2-luciferase reporter signal enhancers, primary screen, MDM2 E3 ligase inhibitor project, cell-based, luminescence, 1536-well; AID 1230, 2008; E3 ubiquitin-protein ligase Mdm2 (Homo sapiens), Q00987; signal enhancement, % at 5 µM; cell-based MDM2 ubiquitination luciferase reporter, 2 h; 0 = plate control, 100 = twice control, blank-subtracted; 210,000 compounds, 0.11% hits;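 active = signal enhancement of 30% or more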;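 note: luminescence tracks abundance of the self-degrading MDM2-luciferase fusion protein; higher signal means inhibition of MDM2 E3 ligase activity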
#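 Assay system: stable mammalian line carrying autodegrading MDM2–luciferase fusion reporter; Input: 2000 cells in each well; Compound dosing: single-point 5 µM; Schedule: 2 h compound exposure at 37 °C; Signal: SteadyLite luciferase luminescence after 15 min room-temperature reagent incubation; Evaluation: % luminescence enhancement versus blank-corrected plate control mean; Benchmarks: plate controls and plate blanks.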
# p-CIP stab down – p/CIP-EGFP fusion destabilizers, primary screen, fluorescence, F442A cells. Q05BA5. 16 h. decrease of EGFP signal, % at 10 µM. 290,000 compounds, 0.01% hits. AID 1984, 2009;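 active = EGFP signal decrease of at least 30% at 10 µM or well 3 SD below plate mean, unless failing retest; inactive = the rest, including hits failing retest or dose response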
# Hep lipid conf – hepatocyte lipid droplet accumulation inhibitors, confirmation, imaging, AML12 mouse hepatocytes, single concentration, high-content; 870 compounds, 65% hits; inhibition, % at 5.2 µM; BODIPY lipid droplet imaging; droplets induced with 100 µM oleic acid; shares compounds with Hep lipid drop;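 active = inhibition of lipid droplet metric at least 50%, with more than 300 cells in each of four replicates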;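 note: plate controls were DMSO with oleic acid for no effect and 5 µM Triacsin-C for full effect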
# AML12 cytotox – AML12 hepatocyte cytotoxicity, counter-screen for hepatic lipid droplet formation project, imaging, DAPI nuclear morphology imaging; shares compounds with Hep lipid drop; AML12 mouse hepatocytes; active compounds read high; cells fed 100 µM oleate overnight; z-score at 5 µM; 870 compounds, 3% hits; AID 463200, 2010; in the data active = z-score above about 6.3;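 note: compound exposure lasted overnight at 37 °C before fixation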
# AML12 tox ATP – AML12 hepatocyte cytotoxicity, confirmation, cytotoxicity control for hepatic lipid droplet formation project, cell-based, single concentration. cytotoxicity, % at 50 µM. 530 tested, under 10 active. shares compounds with Hep lipid drop. AID 463219, 2010. AML12 mouse hepatocyte viability, ATP luminescence; cells loaded with 100 µM oleic acid;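 active = cytotoxicity above 50% in each of four replicates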;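 note: compound exposure lasted overnight at 37 °C before the ATP read; 0% = DMSO-treated cells and 100% = wells with no cells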
# An asterisk follows results filed as active; . = not tested or not shown. Shown is part of a subset that was picked to be rich in hits.
SMILES,Hep lipid drop,Mdm2 ligase inh,p-CIP stab down,Hep lipid conf,AML12 cytotox,others
COc1cccc(CNC(=O)CCCc2c[nH]c3ccccc23)c1,63.7*,.,-15.5,69.3*,0.224,AML12 tox ATP=17.1
C#CCOCCOCCOCCNc1nc(N2CCN(C(=O)[C@H]([C@@H](C)CC)n3cc([C@@H](N)Cc4ccc(O)cc4)nn3)CC2)nc(N2CCN(C(=O)[C@H]([C@@H](C)CC)n3cc([C@@H](N)CC(C)C)nn3)CC2)n1,-1.2,.,2.4,.,.,
COc1ccc(CCNC(=O)CCOc2ccc(C)cc2)cc1OC,7.3,.,-24.3,.,.,
Cc1cccc(OCC(=O)Nc2ccc(S(=O)(=O)Nc3onc(C)c3C)cc2)c1C,-2.3,.,-14.4,.,.,
CCOc1ccc(CCNC(=O)CCC(=O)N2CCSc3ccccc32)cc1OCC,91.2*,.,0.0,110.0*,-0.669,AML12 tox ATP=17.5
N/C(=N/OC(=O)c1ccccc1Cl)c1ncc([N+](=O)[O-])s1,5.4,-6.4,-21.5,.,.,
CCOc1ccc2nc(-c3ccccc3)nc(SCC(=O)Nc3ncc(C)s3)c2c1,100.7*,-1.2,6.9,106.8*,0.115,AML12 tox ATP=6.8
CCCCn1c(O)c(/C=C/C=C/C=Nc2ccccc2)sc1=S,60.9*,-13.7,-15.8,34.2,0.243,
COc1cccc(C(=O)Nc2nc(-c3ccc(S(=O)(=O)N4CCOCC4)cc3)cs2)c1,0.6,-14.2,-4.0,.,.,
COc1cc(NC(=O)CCn2c(=S)oc3ccccc32)cc(OC)c1OC,-23.1,.,-13.4,.,.,
Cc1ccccc1CN(C)C(C)C(=O)Nc1ccccc1F (centres undefined),-15.5,-25.6,-8.2,.,.,
O=C(COc1ccc2ccccc2c1)Nc1ccccc1C(=O)O,5.0,.,7.8,.,.,
C/C=C(/C)C(=O)O[C@@H]1[C@H](OC(=O)C=C(C)C)c2c(ccc3ccc(=O)oc23)OC1(C)C,53.7*,.,-4.0,-31.6,-0.539,
Cc1c(CCC(=O)O)c(=O)oc2c(C)c(OCc3cc4c(cc3Cl)OCO4)ccc12,-4.0,-5.3,-2.0,.,.,
OCCCNc1cc(-c2ccnc(Nc3cccc(Cl)c3)n2)ccn1,77.4*,9.0,-21.1,90.0*,27.4*,
Cc1ccc(C(C(=O)NC(C)(C)C)N(C(=O)CCC(=O)Nc2ccccn2)c2ccccc2F)cc1 (centres undefined),-3.6,.,2.7,.,.,
CCOc1ccc(CCNC(=O)CSc2cc(=O)n(C)c3ccccc23)cc1OCC,97.7*,-6.8,-17.0,105.8*,-0.0495,AML12 tox ATP=14.0
CCOc1ccc(CN(C)C(=O)NNC(=O)c2ccc(C)cc2)cc1OC,87.7*,.,17.6,79.6*,-1.46,AML12 tox ATP=8.1
COc1cccc(NC(=O)C2(S(=O)(=O)c3ccc(Cl)cc3)CC2)c1,-18.6,-6.1,1.9,.,.,
Cc1nn2c(N3CCOCC3)cc(C(C)(C)C)nc2c1-c1ccc(Cl)cc1,37.9,.,-1.4,.,.,
COc1n[nH]c(C(=O)Nc2cc(Cl)ccc2Cl)c1[N+](=O)[O-],-0.7,6.0,1.4,.,.,
COc1ccc(C(=O)N2CCN(C)C(=O)[C@@H]2C)cc1OC1CCN(C(C)C)CC1,11.0,.,-6.5,.,.,
CCOc1ccc(CCNC(=O)COC(=O)/C=C/c2ccc(OCC#N)c(OC)c2)cc1OCC,63.1*,5.8,3.5,102.8*,-0.317,AML12 tox ATP=0.5
Cc1ccc(C)c(N(CC(=O)NC(C)(C)C)C(=O)CNC(=O)c2cccs2)c1,-3.6,-5.3,-7.6,.,.,
Cc1cc(N2CCOCC2)n2nc(C)c(-c3ccc(Cl)cc3)c2n1,97.5*,.,0.8,109.8*,0.255,AML12 tox ATP=11.0
SMILES,Hep lipid drop,Mdm2 ligase inh,p-CIP stab down,Hep lipid conf,AML12 cytotox,others
Cc1ncc(N=Nc2ccccc2Cl)c(-c2ccccc2)n1,.,-11.3,-6.5,.,.,
Cc1cc(C)cc(NC(=O)CCC(=O)Nc2cc(C)on2)c1,74.9*,5.3,-22.2,71.1*,-1.25,AML12 tox ATP=0.0
CC(=O)N1NC(=Nc2ccccc2)SC1(C)C,-12.3,-2.5,-8.2,.,.,
COc1ccc(N2CCN(C(=O)CCc3ccccc3)CC2)cc1,.,.,5.1,.,.,
O=C(CCNC(=O)C1CCN(S(=O)(=O)c2ccccc2)CC1)NCc1ccc(Cl)cc1,-1.8,.,-9.0,.,.,
N#CCCN(C(=O)COc1ccc(C#N)cc1)c1ccc(F)cc1,1.2,-9.1,8.8,.,.,
c1cc2c(cc1-c1csc(NNC3=NCCCCC3)n1)OCCO2,90.2*,-9.9,5.0,100.1*,-0.51,AML12 tox ATP=38.8
COc1ccc(C(=O)CCC(=O)NCCc2c[nH]c3ccccc23)cc1OC,123.8*,.,-6.2,98.7*,0.655,AML12 tox ATP=15.6
N#Cc1ccc(C(=O)NC2CCCCCCC2)cc1,-21.1,.,-1.1,.,.,
CCCCNC(=O)CSc1cc(=O)n(C)c2ccccc12,3.6,16.1,-0.6,.,.,
Cc1occc1C(=O)N/N=C/c1ccc(-c2ccccc2)cc1,-8.3,.,-2.1,.,.,
Cc1ccc(-n2nc3c(=O)n(CC(=O)NCCCc4ccccc4)nc(C)c3c2C)cc1,65.0*,.,-11.4,81.3*,-0.421,AML12 tox ATP=26.6
Cc1ccc(-c2ccc(SCC(=O)Nc3ccc4c(c3)OCCO4)nn2)cc1,-30.8,-6.2,-2.9,.,.,
CCCCCCn1c(SCC(=O)Nc2cc(C)on2)nc2ccccc2c1=O,68.4*,-15.9,-17.9,96.7*,0.235,AML12 tox ATP=21.8
O=C(c1ccc(Cl)cc1)C1CCN(C(=O)NC2CCCCC2)CC1,70.3*,-18.2,8.6,85.2*,-0.188,AML12 tox ATP=10.2
Cc1nc2c(c(C)nn2-c2ccccc2)c(C)c1CCC(=O)Nc1ccc(CN2CCCC2)cc1,0.7,-0.7,0.4,.,.,
CCOC(=O)NCc1ccccc1,-4.9,.,2.7,.,.,
CCOc1ccccc1NC(=O)CSc1nnc(Cn2c(=O)sc3ccccc32)n1C,52.7*,-9.2,-14.5,41.0,-0.271,
Cc1ccccc1NS(=O)(=O)c1cc2c3c(c1)C(C)C(=O)N3CCC2 (centres undefined),12.3,.,5.4,.,.,
CN(C)c1ccc(CNC(=O)C2CCC(CNc3c(N4CCCCC4)c(=O)c3=O)CC2)cc1 (centres undefined),0.6,0.7,12.1,.,.,
CC(C)CC(NC(=O)CC12CC3CC(CC(C3)C1)C2)C(=O)NC1=NCCS1 (centres undefined),-5.1,-3.5,-7.2,.,.,
Cc1cc(C)c(NC(=O)CSc2nc3[nH]ncc3c(=O)[nH]2)c(C)c1,23.6,-5.3,-5.5,.,.,
COC(=O)c1c(N2C(=O)[C@H]3[C@@H](C2=O)[C@]2(C(=O)Nc4c2ccc(C)c4C)N2CCC[C@@H]32)sc(C)c1C,-5.7,-21.0,-1.8,.,.,
